For orientation: inhibition means how much of the control response was suppressed.

Our source for the inhibition and fold change (FC) values is ChEMBL document CHEMBL5653631, “A Potent and Selective ULK1 Inhibitor Suppresses Autophagy and Sensitizes Cancer Cells to Nutrient Stress” (iScience, 2018).

Assay [1] has as its target Mitogen-activated protein kinase 10 (Homo sapiens) (UniProt P53779). As to the kind of experiment: Inhibition of human recombinant JNK3 at 15 nM in presence of ATP by radiometric assay relative to control.
Assay [2] concerns the target Serine/threonine-protein kinase 26 (Homo sapiens) (UniProt Q9P289). As to the kind of experiment: Inhibition of human recombinant MST4 at 15 nM in presence of ATP by radiometric assay relative to control.
Assay [3] addresses Serine/threonine-protein kinase PLK1 (Homo sapiens) (UniProt P53350). As to the kind of experiment: Inhibition of human recombinant PLK1 at 15 nM in presence of ATP by radiometric assay relative to control.
Assay [4] addresses Serine/threonine-protein kinase WNK1 (Homo sapiens) (UniProt Q9H4A3). Description: Inhibition of human recombinant Wnk1 at 15 nM related to control ULK1.
For assay [5], the target named is T1, Serine/threonine-protein kinase A-Raf (Homo sapiens) (UniProt P10398).
T1 sequence (whole entry): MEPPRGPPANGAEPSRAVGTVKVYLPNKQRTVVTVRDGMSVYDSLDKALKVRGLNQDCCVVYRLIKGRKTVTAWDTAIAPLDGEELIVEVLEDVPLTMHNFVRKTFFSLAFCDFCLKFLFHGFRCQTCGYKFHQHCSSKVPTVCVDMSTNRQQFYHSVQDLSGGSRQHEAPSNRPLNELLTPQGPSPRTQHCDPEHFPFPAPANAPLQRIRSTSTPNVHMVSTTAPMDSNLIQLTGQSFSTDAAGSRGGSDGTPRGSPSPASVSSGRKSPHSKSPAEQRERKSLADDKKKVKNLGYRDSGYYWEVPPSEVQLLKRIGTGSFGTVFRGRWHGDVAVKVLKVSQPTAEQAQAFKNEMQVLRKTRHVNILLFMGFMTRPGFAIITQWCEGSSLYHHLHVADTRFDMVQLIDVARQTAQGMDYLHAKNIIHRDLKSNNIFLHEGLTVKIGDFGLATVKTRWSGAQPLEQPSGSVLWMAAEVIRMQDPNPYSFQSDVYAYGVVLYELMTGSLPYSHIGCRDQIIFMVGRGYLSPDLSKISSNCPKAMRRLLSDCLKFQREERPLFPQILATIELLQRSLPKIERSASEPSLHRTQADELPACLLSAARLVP
As to the kind of experiment: Inhibition of human recombinant ARAF at 40 nM in presence of ATP by radiometric assay relative to control. Summed up:
(§1)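 Panel of 327 recombinant human kinases, each assayed in vitro by radiometric activity assay in duplicate at a single inhibitor concentration per compound, chosen with reference to its ULK1 inhibition. Activity remaining was expressed as percent of vehicle control, and percent inhibition was calculated as 100 minus percent activity remaining.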

Assay [6] concerns the target Casein kinase I isoform gamma-2 (Homo sapiens) (UniProt P78368). As to the kind of experiment: Inhibition of human recombinant CK1g2 at 40 nM in presence of ATP by radiometric assay relative to control.
In assay [7] the target is Cyclin-dependent kinase 12 (Homo sapiens) (UniProt Q9NYV4). Description: Inhibition of human recombinant CRK7 at 40 nM in presence of ATP by radiometric assay relative to control.
The target of assay [8] is T2, NUAK family SNF1-like kinase 1 (Homo sapiens) (UniProt O60285).
T2 sequence (whole entry): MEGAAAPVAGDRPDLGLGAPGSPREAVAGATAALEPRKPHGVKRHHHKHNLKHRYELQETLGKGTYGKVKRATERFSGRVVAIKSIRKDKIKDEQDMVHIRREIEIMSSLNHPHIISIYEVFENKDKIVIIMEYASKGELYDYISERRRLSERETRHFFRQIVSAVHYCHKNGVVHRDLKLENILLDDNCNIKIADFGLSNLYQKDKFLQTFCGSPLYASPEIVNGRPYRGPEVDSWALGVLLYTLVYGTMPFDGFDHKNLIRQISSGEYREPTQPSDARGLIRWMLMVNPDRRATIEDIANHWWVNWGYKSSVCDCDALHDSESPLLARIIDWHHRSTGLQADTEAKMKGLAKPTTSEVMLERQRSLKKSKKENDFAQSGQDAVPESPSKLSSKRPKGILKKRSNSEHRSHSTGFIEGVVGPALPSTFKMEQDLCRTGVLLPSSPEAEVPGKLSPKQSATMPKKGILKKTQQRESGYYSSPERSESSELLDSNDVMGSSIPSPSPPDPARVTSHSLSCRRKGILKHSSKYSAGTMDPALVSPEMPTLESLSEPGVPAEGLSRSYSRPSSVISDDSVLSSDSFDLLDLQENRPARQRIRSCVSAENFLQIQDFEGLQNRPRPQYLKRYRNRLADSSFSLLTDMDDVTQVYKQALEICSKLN
As to the kind of experiment: Inhibition of human recombinant NuaK1 at 40 nM in presence of ATP by radiometric assay relative to control.

Assay [9] concerns the target BDNF/NT-3 growth factors receptor (Homo sapiens) (UniProt Q16620). As to the kind of experiment: Inhibition of human recombinant TRKB at 40 nM in presence of ATP by radiometric assay relative to control.
The target of assay [10] is Tau-tubulin kinase 2 (Homo sapiens) (UniProt Q6IQ55). Description: Inhibition of human recombinant TTBK2 at 40 nM related to control ULK1.
Assay [11] concerns the target 5'-AMP-activated protein kinase catalytic subunit alpha-1 (Homo sapiens) (UniProt Q13131). Description: Inhibition of human recombinant AMPKa1 at 500 nM in presence of ATP by radiometric assay relative to control. Summed up: as §1
Assay [12] deals with Vascular endothelial growth factor receptor 2 (Homo sapiens) (UniProt P35968). As to the kind of experiment: Inhibition of human recombinant KDR at 500 nM in presence of ATP by radiometric assay relative to control.
The target in assay [13] is T3, Serine/threonine-protein kinase Chk1 (Homo sapiens) (UniProt O14757).
T3 sequence (whole entry): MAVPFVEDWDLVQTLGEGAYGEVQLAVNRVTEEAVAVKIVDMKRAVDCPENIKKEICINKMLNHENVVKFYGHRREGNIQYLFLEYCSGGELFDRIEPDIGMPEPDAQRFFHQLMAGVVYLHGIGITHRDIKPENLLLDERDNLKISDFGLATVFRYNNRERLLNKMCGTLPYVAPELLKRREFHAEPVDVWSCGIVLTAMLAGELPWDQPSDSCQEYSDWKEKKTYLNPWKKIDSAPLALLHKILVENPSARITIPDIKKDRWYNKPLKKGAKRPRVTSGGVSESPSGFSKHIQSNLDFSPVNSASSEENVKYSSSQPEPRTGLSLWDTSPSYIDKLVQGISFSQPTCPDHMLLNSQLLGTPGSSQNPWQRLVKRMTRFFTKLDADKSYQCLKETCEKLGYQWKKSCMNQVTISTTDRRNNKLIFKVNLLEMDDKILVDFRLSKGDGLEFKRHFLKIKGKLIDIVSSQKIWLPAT
Description: Inhibition of human recombinant CHK1 at 500 nM related to control ULK1.

The target of assay [14] is Insulin receptor-related protein (Homo sapiens) (UniProt P14616). Description: Inhibition of human recombinant IRR at 500 nM related to control ULK1.
Chain of Insulin receptor-related protein (Homo sapiens) (P14616 27-742 limits assumed): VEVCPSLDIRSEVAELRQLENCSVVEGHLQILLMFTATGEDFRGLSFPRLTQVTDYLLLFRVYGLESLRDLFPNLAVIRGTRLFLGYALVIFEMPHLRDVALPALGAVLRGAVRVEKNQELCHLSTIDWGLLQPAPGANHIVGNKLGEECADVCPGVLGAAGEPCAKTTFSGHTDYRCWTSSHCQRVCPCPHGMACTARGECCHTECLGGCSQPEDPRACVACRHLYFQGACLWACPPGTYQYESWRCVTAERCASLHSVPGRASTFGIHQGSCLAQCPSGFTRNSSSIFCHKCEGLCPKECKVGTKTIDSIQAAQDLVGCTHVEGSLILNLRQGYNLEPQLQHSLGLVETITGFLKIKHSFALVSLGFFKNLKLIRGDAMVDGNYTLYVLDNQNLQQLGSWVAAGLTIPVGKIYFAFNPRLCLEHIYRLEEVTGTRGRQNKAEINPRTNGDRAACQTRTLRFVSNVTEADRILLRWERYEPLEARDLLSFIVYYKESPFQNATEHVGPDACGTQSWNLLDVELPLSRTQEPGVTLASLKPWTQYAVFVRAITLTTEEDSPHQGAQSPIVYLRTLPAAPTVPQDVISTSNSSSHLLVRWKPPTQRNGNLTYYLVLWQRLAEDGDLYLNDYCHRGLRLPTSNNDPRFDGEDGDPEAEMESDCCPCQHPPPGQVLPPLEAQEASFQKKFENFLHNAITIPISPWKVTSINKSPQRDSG
Chain of Insulin receptor-related protein (Homo sapiens) (P14616 747-1297 limits assumed): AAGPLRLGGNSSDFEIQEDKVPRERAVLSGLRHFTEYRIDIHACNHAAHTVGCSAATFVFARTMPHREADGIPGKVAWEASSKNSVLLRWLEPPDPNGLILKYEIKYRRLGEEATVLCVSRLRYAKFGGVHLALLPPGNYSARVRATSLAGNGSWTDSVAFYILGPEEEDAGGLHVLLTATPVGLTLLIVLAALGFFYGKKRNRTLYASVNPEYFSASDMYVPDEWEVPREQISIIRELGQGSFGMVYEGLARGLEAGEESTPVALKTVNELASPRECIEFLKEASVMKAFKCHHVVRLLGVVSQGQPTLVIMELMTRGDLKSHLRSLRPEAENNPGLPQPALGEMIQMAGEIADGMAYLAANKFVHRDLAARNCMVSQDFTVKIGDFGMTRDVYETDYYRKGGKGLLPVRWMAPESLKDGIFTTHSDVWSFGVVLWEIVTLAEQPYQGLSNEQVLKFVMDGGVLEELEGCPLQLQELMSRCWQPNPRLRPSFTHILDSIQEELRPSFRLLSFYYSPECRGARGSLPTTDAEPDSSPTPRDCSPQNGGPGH

Chain of Casein kinase I isoform gamma-2 (Homo sapiens) (P78368 whole entry, looked up, canonical isoform): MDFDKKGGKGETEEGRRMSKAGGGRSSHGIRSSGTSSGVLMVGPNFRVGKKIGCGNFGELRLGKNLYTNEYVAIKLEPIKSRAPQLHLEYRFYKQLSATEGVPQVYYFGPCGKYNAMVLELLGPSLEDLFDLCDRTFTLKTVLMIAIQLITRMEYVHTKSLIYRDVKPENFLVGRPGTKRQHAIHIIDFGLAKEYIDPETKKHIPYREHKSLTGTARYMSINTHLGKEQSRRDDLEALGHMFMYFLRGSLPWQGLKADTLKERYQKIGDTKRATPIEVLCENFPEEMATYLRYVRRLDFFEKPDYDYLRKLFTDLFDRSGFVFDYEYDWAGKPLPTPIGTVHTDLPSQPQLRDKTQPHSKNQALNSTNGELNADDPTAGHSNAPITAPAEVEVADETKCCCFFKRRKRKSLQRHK
Chain of Serine/threonine-protein kinase PLK1 (Homo sapiens) (P53350 whole entry): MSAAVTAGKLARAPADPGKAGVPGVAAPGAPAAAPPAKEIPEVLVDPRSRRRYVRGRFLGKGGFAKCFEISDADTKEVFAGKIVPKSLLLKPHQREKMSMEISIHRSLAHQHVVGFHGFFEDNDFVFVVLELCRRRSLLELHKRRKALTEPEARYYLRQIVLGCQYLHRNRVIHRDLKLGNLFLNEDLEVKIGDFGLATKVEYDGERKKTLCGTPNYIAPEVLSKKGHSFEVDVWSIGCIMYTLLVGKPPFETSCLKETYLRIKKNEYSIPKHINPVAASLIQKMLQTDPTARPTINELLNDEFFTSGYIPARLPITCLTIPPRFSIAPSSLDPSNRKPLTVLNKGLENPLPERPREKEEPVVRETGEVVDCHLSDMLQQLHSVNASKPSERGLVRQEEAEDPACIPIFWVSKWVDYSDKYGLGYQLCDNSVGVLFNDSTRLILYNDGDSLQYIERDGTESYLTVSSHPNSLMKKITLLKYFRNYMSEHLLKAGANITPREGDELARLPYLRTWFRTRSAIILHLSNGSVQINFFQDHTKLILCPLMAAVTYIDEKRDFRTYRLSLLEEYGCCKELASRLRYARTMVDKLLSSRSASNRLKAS
Chain of Serine/threonine-protein kinase WNK1 (Homo sapiens) (Q9H4A3 whole entry, looked up): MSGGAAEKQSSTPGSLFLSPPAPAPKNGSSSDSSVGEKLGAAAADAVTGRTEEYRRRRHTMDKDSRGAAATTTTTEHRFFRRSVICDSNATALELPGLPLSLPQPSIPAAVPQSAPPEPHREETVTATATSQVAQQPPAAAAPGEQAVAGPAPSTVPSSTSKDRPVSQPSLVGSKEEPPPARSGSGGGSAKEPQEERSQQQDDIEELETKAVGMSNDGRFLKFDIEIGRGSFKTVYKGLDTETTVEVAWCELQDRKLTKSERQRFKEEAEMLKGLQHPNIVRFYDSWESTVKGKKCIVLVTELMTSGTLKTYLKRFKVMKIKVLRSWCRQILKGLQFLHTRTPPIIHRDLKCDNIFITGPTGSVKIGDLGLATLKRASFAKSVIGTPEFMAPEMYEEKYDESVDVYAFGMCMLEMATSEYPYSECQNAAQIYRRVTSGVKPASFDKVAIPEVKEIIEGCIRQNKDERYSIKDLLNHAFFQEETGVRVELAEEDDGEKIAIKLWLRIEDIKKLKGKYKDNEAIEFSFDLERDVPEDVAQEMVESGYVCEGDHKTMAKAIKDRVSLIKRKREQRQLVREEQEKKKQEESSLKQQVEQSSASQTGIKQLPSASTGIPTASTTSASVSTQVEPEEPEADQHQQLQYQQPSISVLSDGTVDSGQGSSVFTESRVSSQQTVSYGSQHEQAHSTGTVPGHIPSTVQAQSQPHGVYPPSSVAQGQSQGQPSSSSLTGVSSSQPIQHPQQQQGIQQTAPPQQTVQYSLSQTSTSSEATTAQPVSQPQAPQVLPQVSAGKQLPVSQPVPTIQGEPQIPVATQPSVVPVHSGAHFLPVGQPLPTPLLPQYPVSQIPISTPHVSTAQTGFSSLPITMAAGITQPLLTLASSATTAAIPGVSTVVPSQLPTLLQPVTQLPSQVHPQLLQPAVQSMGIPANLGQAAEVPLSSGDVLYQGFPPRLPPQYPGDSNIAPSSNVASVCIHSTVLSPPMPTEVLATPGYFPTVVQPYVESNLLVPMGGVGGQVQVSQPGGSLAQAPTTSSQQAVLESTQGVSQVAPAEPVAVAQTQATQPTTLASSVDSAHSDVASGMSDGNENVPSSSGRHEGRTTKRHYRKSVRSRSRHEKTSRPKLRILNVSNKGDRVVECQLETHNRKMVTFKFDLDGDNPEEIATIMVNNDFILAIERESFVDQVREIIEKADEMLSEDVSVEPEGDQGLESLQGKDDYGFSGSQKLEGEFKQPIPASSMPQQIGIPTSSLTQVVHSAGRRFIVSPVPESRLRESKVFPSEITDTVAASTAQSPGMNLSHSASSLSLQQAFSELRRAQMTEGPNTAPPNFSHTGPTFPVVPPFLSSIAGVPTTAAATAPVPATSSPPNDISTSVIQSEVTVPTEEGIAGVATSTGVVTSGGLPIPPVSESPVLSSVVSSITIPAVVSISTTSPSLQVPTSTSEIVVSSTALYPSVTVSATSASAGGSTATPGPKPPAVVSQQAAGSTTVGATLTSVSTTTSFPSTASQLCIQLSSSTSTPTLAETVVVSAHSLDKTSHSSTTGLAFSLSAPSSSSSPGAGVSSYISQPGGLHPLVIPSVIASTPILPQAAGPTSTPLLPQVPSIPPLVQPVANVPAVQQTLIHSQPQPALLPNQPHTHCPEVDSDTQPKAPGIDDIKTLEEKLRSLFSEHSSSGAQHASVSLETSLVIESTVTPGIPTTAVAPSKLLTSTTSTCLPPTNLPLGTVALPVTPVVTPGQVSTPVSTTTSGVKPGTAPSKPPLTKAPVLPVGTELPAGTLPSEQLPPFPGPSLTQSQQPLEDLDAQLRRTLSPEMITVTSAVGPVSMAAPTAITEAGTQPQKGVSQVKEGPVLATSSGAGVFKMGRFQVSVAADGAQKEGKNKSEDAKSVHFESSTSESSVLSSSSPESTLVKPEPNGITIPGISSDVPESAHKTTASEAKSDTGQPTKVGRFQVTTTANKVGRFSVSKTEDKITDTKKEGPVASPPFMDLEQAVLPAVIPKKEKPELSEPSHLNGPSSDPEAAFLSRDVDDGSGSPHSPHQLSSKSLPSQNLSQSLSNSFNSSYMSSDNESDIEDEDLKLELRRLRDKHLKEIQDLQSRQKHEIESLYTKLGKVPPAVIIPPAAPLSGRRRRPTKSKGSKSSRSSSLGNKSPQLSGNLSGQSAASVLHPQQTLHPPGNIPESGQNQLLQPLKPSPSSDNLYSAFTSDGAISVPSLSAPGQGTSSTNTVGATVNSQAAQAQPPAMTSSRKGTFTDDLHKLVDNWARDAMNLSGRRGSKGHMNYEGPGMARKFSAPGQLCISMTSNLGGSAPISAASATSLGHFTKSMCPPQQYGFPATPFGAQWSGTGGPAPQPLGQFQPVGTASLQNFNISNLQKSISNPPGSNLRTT
Chain of Serine/threonine-protein kinase 26 (Homo sapiens) (Q9P289 2-416 limits assumed): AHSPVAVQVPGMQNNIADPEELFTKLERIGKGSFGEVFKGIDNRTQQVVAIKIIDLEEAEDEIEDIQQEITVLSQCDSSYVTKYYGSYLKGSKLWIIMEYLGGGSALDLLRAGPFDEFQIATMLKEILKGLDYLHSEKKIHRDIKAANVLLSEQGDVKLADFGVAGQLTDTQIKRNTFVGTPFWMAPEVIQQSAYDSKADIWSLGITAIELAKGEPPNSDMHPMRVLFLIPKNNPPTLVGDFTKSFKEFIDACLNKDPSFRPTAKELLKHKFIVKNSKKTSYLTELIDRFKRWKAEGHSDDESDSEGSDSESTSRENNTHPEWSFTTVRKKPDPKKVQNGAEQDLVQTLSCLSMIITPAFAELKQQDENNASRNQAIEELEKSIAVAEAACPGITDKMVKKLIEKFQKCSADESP

As for `CC(C)[C@H](NC(=O)c1cc(-c2cnn3cc(-c4ccc(OCCN5CCCCC5)cc4)cnc23)cs1)C(F)(F)F`, the inhibition is 7% in assay [1], 0% in assay [2] and 1% in assay [3]. For the same molecule, the fold change (FC) in assay [4] stood at 0.05.
As to `O=C(N[C@@H](C1CC1)C(F)(F)F)c1cc(-c2cnn3cc(-c4ccc(F)cc4)cnc23)cs1`, the inhibition is 0% in assay [5]; 5% in assay [6]; 7% in [7]; 5% in [8]; 19% in assay [9]. Besides, the fold change (FC) in assay [10] is 0.
For `CNC(=O)c1ccccc1Oc1nc(Nc2cc(OC)c(OC)c(OC)c2)ncc1Br`, the inhibition in assay [11] was found to be 51%; in assay [12], 0%. The figures for the fold change (FC) in [13] and in [14] were 0.05 and 0.12, respectively.
